Experimental data reported in ChEMBL document CHEMBL1129547, “Synthesis and biological evaluation of naphthyldesferrithiocin iron chelators” (1996).

What was measured:
[1] = The amount of iron absorbed by the treated animals at postdrug dosage of 300(umol/kg) (route sub cutaneous) using 40% cremophore as vehical in Cebus monkeys; assay type: functional
Procedure, shortened: (§1)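 Iron-overloaded Cebus monkeys were kept in metabolic cages on a low-iron liquid diet starting 7 days before dosing, fed by body weight with intake monitored, and fasted 24 h before dosing. They were sedated with ketamine (7–10 mg/kg im) plus scopolamine (0.04–0.07 mg/kg im). Urine and feces were collected every 24 h over days 1–3 and iron measured by flame AA. Iron balance = dietary intake − (urinary + fecal iron).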

[2] = The amount of iron absorbed by the untreated over a period of 3 days animals at prodrug dosage of 300(umol/kg) (route per oral)using 40% cremophore as vehical in Cebus monkeys; assay type: functional
Procedure, shortened: (§2)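 Baseline period in iron-overloaded Cebus monkeys housed in metabolic cages on a low-iron liquid diet begun 7 days before dosing, fed by body weight with intake monitored. Iron intake and output were measured over the 3 days before drug administration (day −2 to day 0). Urine and feces were collected at 24-h intervals and iron determined by flame atomic absorption. Net balance = intake − (urinary + fecal iron).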

[3] = The amount of iron absorbed by the untreated over a period of 3 days animals at prodrug dosage of 300(umol/kg) (route sub cutaneous) using 40% cremophore as vehical in Cebus monkeys; assay type: functional; procedure, shortened: as §2
[4] = The amount of iron absorbed by the treated animals at postdrug dosage of 300(umol/kg) (route per oral)using 40% cremophore as vehical in Cebus monkeys; assay type: functional; procedure, shortened: as §1
[5] = The amount of iron absorbed by the untreated over a period of 3 days animals at prodrug dosage of 150(umol/kg) (route sc)using distill water as vehical; assay type: functional, Cercopithecidae; procedure, shortened: as §2
[6] = The amount of iron absorbed by the treated animals at postdrug dosage of 150(umol/kg) (route sc)using distill water as vehical; assay type: functional, Cercopithecidae; procedure, shortened: as §1
[7] = The amount of iron absorbed by the untreated over a period of 3 days animals at prodrug dosage of 150(umol/kg) (route per oral)using 40% cremophore as vehical in Cebus monkeys; assay type: functional; procedure, shortened: as §2
[8] = The amount of iron absorbed by the treated animals at postdrug dosage of 150(umol/kg) (route per oral)using 40% cremophore as vehical in Cebus monkeys; assay type: functional; procedure, shortened: as §1

Compound	Postdrug [1] [µg/kg]	Predrug [2] [µg/kg]	Predrug [3] [µg/kg]	Postdrug [4] [µg/kg]	Predrug [5] [µg/kg]	Postdrug [6] [µg/kg]	Predrug [7] [µg/kg]	Postdrug [8] [µg/kg]
O=C(O)[C@@H]1CSC(c2cc3ccccc3cc2O)=N1	120	118	80	49	–	–	–	–
O=C(O)[C@H]1CSC(c2c(O)ccc3ccccc23)=N1	–	358	–	381	–	–	–	–
O=C(O)[C@@H]1CSC(c2c(O)ccc3ccccc23)=N1	-9	54	26	63	–	–	–	–
O=C(O)[C@H]1CSC(c2cc3ccccc3cc2O)=N1	156	25	164	-162	–	–	–	–
CC(=O)N(O)CCCCCNC(=O)CCC(=O)N(O)CCCCCNC(=O)CCC(=O)N(O)CCCCCN [DEFEROXAMINE]	–	–	–	–	217	245	–	–
C[C@]1(C(=O)O)CSC(c2ncccc2O)=N1 [DESFERRITHIOCIN]	–	–	–	–	–	–	230	-500
